Assay results as given in ChEMBL document CHEMBL1155195 (J Med Chem, 2009).
The source made the active and inactive calls. The rule behind the calls is not given here.

What was measured:
U-937 [1] = assay: Cytotoxicity against human U937 cells after 72 hrs by sulforhodamine B assay; type: functional, cell-based; details: U-937, 72 h
Caspase-3 (Homo sapiens) [2] = biological target: T1, Caspase-3 (Homo sapiens) (UniProt P42574); assay: Induction of procaspase 3 activation in human SK-MEL-5 cells at 25 uM after 1 hr by immunofluorescent staining-based confocal microscopy in presence of 25 uM caspase 3/7 inhibitor FAM-DEVD-fmk; type: cell-based
T1 sequence (whole entry): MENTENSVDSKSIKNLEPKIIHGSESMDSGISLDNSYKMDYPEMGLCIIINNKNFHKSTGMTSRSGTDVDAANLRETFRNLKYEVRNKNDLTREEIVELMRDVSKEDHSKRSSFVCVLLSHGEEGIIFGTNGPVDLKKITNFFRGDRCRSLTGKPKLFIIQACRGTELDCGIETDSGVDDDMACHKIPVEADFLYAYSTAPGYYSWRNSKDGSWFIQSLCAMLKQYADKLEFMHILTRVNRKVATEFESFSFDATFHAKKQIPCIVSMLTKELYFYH
Method in brief: (§1)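 Live SK-MEL-5 cells treated with DMSO or compound (25 μM) together with FAM-DEVD-fmk (25 μM), a fluorescent irreversible active-site caspase-3/-7 label, for 1 hour; washed in phenol red-free medium, incubated 2 hours further, then imaged by multiphoton confocal microscopy.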

U-937 [3] = assay: Induction of apoptosis in human U937 cells assessed as viable cells at 50 uM after 12 hrs by FITC-conjugated annexin V and propidium iodide staining-based flow cytometry; type: functional; details: U-937, 12 h, read-out: Activity
Method in brief: (§2)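 U-937 cells incubated with compound at 50 μM or vehicle for 12 hours, then co-stained with propidium iodide and FITC-labeled Annexin V; Annexin V-positive/PI-negative cells scored as early apoptotic.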

U-937 [4] = assay: Induction of apoptosis in human U937 cells assessed as non-viable necrotic cells at 50 uM after 12 hrs by FITC-conjugated annexin V and propidium iodide staining-based flow cytometry; type: functional; method in brief: as §2
[5] = Binding affinity to zinc assessed as formation of zinc-compound complex by EGTA fluorescence titration assay
U-937 [6] = assay: Induction of apoptosis in human U937 cells assessed as late apoptotic cells at 50 uM after 12 hrs by FITC-conjugated annexin V and propidium iodide staining-based flow cytometry; type: functional; method in brief: as §2
Caspase-3 (Homo sapiens) [7] = biological target: T1, Caspase-3 (Homo sapiens); assay: Induction of procaspase 3 activation in human SK-MEL-5 cells assessed as caspase 3 cytoplasmic colocalization at 25 uM after 1 hr by immunofluorescent staining-based confocal microscopy; type: cell-based
Method in brief: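 SK-MEL-5 cells given DMSO or 25 μM compound for 1 hour, washed with phenol red-free medium, incubated 2 more hours, fixed, stained with rabbit anti-caspase-3 antibody (recognizes procaspase-3 and caspase-3) plus anti-rabbit Alexa Fluor 647 secondary, mounted and imaged by multiphoton confocal microscopy.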

U-937 [8] = assay: Induction of apoptosis in human U937 cells assessed as early apoptotic cells at 50 uM after 12 hrs by FITC-conjugated annexin V and propidium iodide staining-based flow cytometry; type: functional; method in brief: as §2
Caspase-3 (Homo sapiens) [9] = biological target: T1, Caspase-3 (Homo sapiens); assay: Activation of 6xHis-tagged recombinant caspase 3 expressed in Escherichia coli BL21 (DE3) at 50 uM after 30 mins in presence of zinc ion
SK-MEL-5 = assay: Zinc chelating activity in human SK-MEL-5 cells assessed as appearance of punctate cytoplasmic staining pattern at 25 uM after 1 hr by immunofluorescent staining-based confocal microscopy; type: functional, cell-based
Method in brief: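 Live SK-MEL-5 cells incubated 1 hour with 25 μM fluorescent derivative, washed with phenol red-free medium, incubated 2 further hours; DNA stained with SYBR green; imaged by multiphoton confocal microscopy for subcellular, punctate cytoplasmic fluorescence.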

Caspase-3 (Homo sapiens) [10] = biological target: T1, Caspase-3 (Homo sapiens); assay: Induction of procaspase 3 activation in human SK-MEL-5 cells assessed as caspase 3 cytoplasmic colocalization at 25 uM after 1 hr by immunofluorescent staining-based confocal microscopy in presence of 25 uM caspase 3/7 inhibitor FAM-DEVD-fmk; type: cell-based; method in brief: as §1
Caspase-3 (Homo sapiens) [11] = biological target: T1, Caspase-3 (Homo sapiens); assay: Inhibition of 6xHis-tagged recombinant caspase 3 expressed in Escherichia coli BL21 (DE3) at 10 uM after 30 mins in absence of zinc ion

## C=CCc1cccc(/C=N/NC(=O)CN2CCN(Cc3ccccc3)CC2)c1O [PAC-1]
U-937 [1]
  IC50: 4.8 µM
Caspase-3 (Homo sapiens) [2]
  Activity: Active
U-937 [3]
  viability at 50 µM: 58%
U-937 [4]
  Activity: 0%
[5]
  Kd: 52 nM
U-937 [6]
  Activity: 11%
Caspase-3 (Homo sapiens) [7]
  Activity: Active
U-937 [8]
  Activity: 31%

## C=CCc1cccc(/C=N/NC(=O)CN2CCN(Cc3cccc(Cn4cc(CNC(=O)Cc5c(C)c6cc(S(=O)(=O)O)c(N)cc6oc5=O)nn4)c3)CC2)c1O
Caspase-3 (Homo sapiens) [9]
  Activity: 20%
U-937 [1]
  IC50: 14.8 µM
SK-MEL-5
  Activity: Active
Caspase-3 (Homo sapiens) [10]
  Activity: Active
[5]
  Kd: 61 nM
Caspase-3 (Homo sapiens) [7]
  Activity: Active

## COC(=O)c1ccccc1/C=N/NC(=O)CN1CCN(Cc2ccccc2)CC1
U-937 [1]
  IC50: > 100 µM
[5]
  Kd: > 10000 nM

## C=CCc1cccc(CNNC(=O)CN2CCN(Cc3ccccc3)CC2)c1O
U-937 [1]
  IC50: 59 µM
[5]
  Kd: > 10000 nM

## O=C(CN1CCN(Cc2ccccc2)CC1)NCc1ccccc1O
U-937 [1]
  IC50: > 100 µM
[5]
  Kd: > 10000 nM

## O=C(CN1CCN(Cc2ccccc2)CC1)N/N=C/c1ccccc1
U-937 [1]
  IC50: > 100 µM
[5]
  Kd: > 10000 nM

## Nc1ccccc1/C=N/NC(=O)CN1CCN(Cc2ccccc2)CC1
U-937 [1]
  IC50: > 100 µM
[5]
  Kd: > 10000 nM

## C=CCc1cccc(/C=N/NC(=O)CN2CCN(Cc3ccc(OC)cc3)CC2)c1O
U-937 [1]
  IC50: 2.7 µM
[5]
  Kd: 47 nM

## C=CCc1cccc(/C=N/NC(=O)CN2CCN(Cc3cc(OC)ccc3OC)CC2)c1O
U-937 [1]
  IC50: 1 µM
[5]
  Kd: 39 nM

## COc1ccc(OC)c(CN2CCN(CC(=O)N/N=C/c3ccccc3O)CC2)c1
U-937 [1]
  IC50: 12 µM
[5]
  Kd: 65 nM

## C=CCc1cc(/C=N/NC(=O)CN2CCN(Cc3ccccc3)CC2)c(O)c(CC=C)c1
U-937 [1]
  IC50: 1.8 µM
[5]
  Kd: 43 nM

## C=CCc1cccc(/C=N/NC(=O)CN2CCN(Cc3cccnc3)CC2)c1O
U-937 [1]
  IC50: 14 µM
[5]
  Kd: 62 nM

## C=CCc1cccc(/C=N/NC(=O)CC2CCN(Cc3ccccc3)CC2)c1O
Caspase-3 (Homo sapiens) [11]
  inhibition: Active
U-937 [1]
  IC50: 2.8 µM
[5]
  Kd: 44 nM

## C=CCc1cccc(/C=N/NC(=O)CC2CCN(C(=O)OC(C)(C)C)CC2)c1O
Caspase-3 (Homo sapiens) [11]
  inhibition: Active
U-937 [1]
  IC50: 6.5 µM
[5]
  Kd: 48 nM

## C=CCc1cccc(/C=N/NC(=O)CN2CCN(Cc3ccncc3)CC2)c1O
U-937 [1]
  IC50: 21 µM
[5]
  Kd: 80 nM

## C=CCc1cccc(/C=N/NC(=O)CN2CCN(Cc3ccc(F)cc3)CC2)c1O
U-937 [1]
  IC50: 2 µM
U-937 [3]
  viability at 50 µM: 62%
U-937 [4]
  Activity: 0%
[5]
  Kd: 48 nM
U-937 [6]
  Activity: 8%
U-937 [8]
  Activity: 30%

## C=CCc1cccc(/C=N/N(C)C(=O)CN2CCN(Cc3ccccc3)CC2)c1O
U-937 [1]
  IC50: 22 µM
[5]
  Kd: > 10000 nM

## C=CCc1cccc(/C=N/NC(=O)CN2CCN(Cc3cccc([N+](=O)[O-])c3)CC2)c1O
U-937 [1]
  IC50: 4.6 µM
[5]
  Kd: 45 nM

## O=C(CN1CCN(Cc2ccccc2)CC1)N/N=C/c1ccccc1Cl
U-937 [1]
  IC50: 57 µM
[5]
  Kd: > 10000 nM

## C=CCc1cccc(/C=N/NC(=O)CN2CCC(Cc3ccccc3)CC2)c1O
U-937 [1]
  IC50: 2.7 µM
U-937 [3]
  viability at 50 µM: 49%
U-937 [4]
  Activity: 0%
[5]
  Kd: 49 nM
U-937 [6]
  Activity: 10%
U-937 [8]
  Activity: 41%

## O=C(CN1CCN(Cc2ccccc2)CC1)N/N=C/c1ccccc1C(=O)O
U-937 [1]
  IC50: > 100 µM
[5]
  Kd: > 10000 nM

## C=CCc1cccc(/C=N/NC(=O)CN2CCN(Cc3ccccc3)CC2)c1OC
U-937 [1]
  IC50: 32 µM
[5]
  Kd: > 10000 nM

## O=C(CN1CCN(Cc2ccccc2)CC1)N/N=C/c1ccccc1SSc1ccccc1/C=N/NC(=O)CN1CCN(Cc2ccccc2)CC1
U-937 [1]
  IC50: > 100 µM
[5]
  Kd: > 10000 nM

## CSc1ccccc1/C=N/NC(=O)CN1CCN(Cc2ccccc2)CC1
U-937 [1]
  IC50: 61 µM
[5]
  Kd: > 10000 nM

## O=C(CN1CCN(Cc2ccccc2)CC1)N/N=C/c1ccccc1S
U-937 [1]
  IC50: > 100 µM
[5]
  Kd: > 10000 nM

## O=C(CN1CCN(Cc2ccccc2)CC1)NCCc1ccccc1O
U-937 [1]
  IC50: > 100 µM
[5]
  Kd: > 10000 nM
